In ChEMBL document CHEMBL1151210, “Antioxidative constituents from the leaves of Hypericum styphelioides” (J Nat Prod, 2004):

What was measured:
[1] = Antioxidant activity assessed as trolox equivalent of free radical scavenging activity by chemiluminescence assay; assay type: functional
Method in brief: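 Measures inhibition of p-iodophenol-enhanced chemiluminescence from a horseradish peroxidase/perborate/luminol system. Signal reagent was made by dissolving tablets (luminol, p-iodophenol enhancer, perborate oxidant) in assay buffer. Trolox served as reference antioxidant, and activity is expressed in Trolox-equivalent mM.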

[2] = Antioxidant activity assessed as trolox equivalent of ABTS radical scavenging activity by spectrophotometry; assay type: functional
Method in brief: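 ABTS radical monocation, preformed, scavenging read spectrophotometrically. Samples were diluted in MeOH to 0.3, 0.5, 1.0, 1.5 and 2.0 mM. 10 µL of sample or Trolox standard was added to 1.0 mL diluted ABTS, with MeOH as control. % inhibition of A734 vs control was taken 1 min after mixing, in triplicate. Value = Trolox concentration matching the inhibition of 1 mM compound.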

SMILES	Activity [1] [mM]	Activity [2] [mM]
C[C@@H]1O[C@@H](OC[C@H]2O[C@@H](Oc3c(-c4ccc(O)c(O)c4)oc4cc(O)cc(O)c4c3=O)[C@H](O)[C@@H](O)[C@@H]2O)[C@H](O)[C@H](O)[C@H]1O	2.54	2.78
O=c1c(O)c(-c2ccc(O)c(O)c2)oc2cc(O)cc(O)c12	3.09	3.33
C=C(C)[C@H]1C[C@H](c2c(O)cc3oc4c(O)cccc4c(=O)c3c2O)C(C)(C)C1	1.94	2.92
CC(C)=CCC/C(C)=C/Cc1c(O)cc(O)c(C(=O)CC(C)C)c1O	0.96	1.1
C=C(C)[C@H]1C[C@H](c2c(O)cc3oc4c(O)c(O)ccc4c(=O)c3c2O)C(C)(C)C1	1.78	2.75
O=C(c1ccccc1)c1cc(O)c([C@@H]2O[C@H](CO)[C@@H](O)[C@H](O)[C@H]2O)c(O)c1	1.24	1.93
